Sampled rows, rich in hits. Any-hit rate of the full collection: about 5.6%.
UPR XBP1 act – activators of adaptive arm of unfolded protein response (XBP1); CHO-XBP1 luciferase reporter, IRE1-XBP1 UPR activation, luminescence; percent of tunicamycin response, DMSO as zero; activation, % at 20 µM; 330,000 compounds, 0.33% hits; AID 463104;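 active means versus positive control, 20 µM dose yields 30% or more activation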
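Material: CHO cell line with stable XBP1 luciferase reporter; schedule: 16-18 h cell attachment at 37 °C, then 6 h compound exposure; signal: glow luminescence from Steady-Glo reagent; medium: serum-containing F12 medium, 10% FBS; benchmarks: tunicamycin 10 µg/mL and vehicle-only wells; read-out: percent activation relative to tunicamycin reference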
CHOP UPR activ – activators of apoptotic arm of unfolded protein response (CHOP) | 330,000 compounds, 0.34% hits | activation, % at 10 µM | CHO-CHOP luciferase reporter, UPR activation, luminescence; percent of tunicamycin response over DMSO baseline | AID 449763;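 active means at 10 µM dose, activation of 40% or more, normalized to positive control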
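Test system: CHO-CHOP cells, stable luciferase reporter of PERK-eIF2a-CHOP signalling | Quantity: 500 CHO-CHOP cells per well | Buffer or medium: F12 plus 10% serum | Compound dosing: 10 µM single point, 0.5% DMSO | Schedule: 6 h compound treatment, 37 °C | Signal: Luciferase luminescence | Control set: Tunicamycin high control, DMSO low control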
CHOP inh – blocks CHOP induction under ER stress. CHO-K1 CHOP-promoter luciferase, tunicamycin-induced, 15-18 h. inhibition, % at 10 µM. 220,000 compounds, 3.8% hits. AID 2732;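 active means compounds that reduced the stress-induced luciferase reporter signal by more than about 70% of percent inhibition, limit read from the data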
NR3A LBD binder – modulators (binders) of human NR3A ligand-binding domain | NR3A LBD differential scanning fluorimetry, Tm shift; 0% = protein alone, 100% = glycine-bound protein | Tm shift relative to glycine control, % at 25 µM | 340,000 compounds, 2.5% hits | AID 1259313;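 active means melting temperature shift of at least 10% of the positive control shift, at one fixed dose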
aDG glyco up – alpha-DG glycosylation activation; AID 624168; activation, % at 10 µM; 360,000 compounds, 0.22% hits; Pro5-aDG cells, alpha-DG glycosylation AlphaScreen (IIH6); 0% Pro5, 100% B10-LARGE cell signal;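 active means activation of at least 8% versus controls, or a plate z-score of at least 8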;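 further: Pro5 are CHO cells carrying HIG-tagged alpha-DG that lacks glycosylation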
MPTP inh – permeability transition pore inhibition | isolated mouse mitochondria, Ca2+ swelling absorbance, 30 min | AID 602449 | 360,000 compounds, 1.4% hits | inhibition, % at 10 µM;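 active means inhibition of 50% or more, scaled per plate between neutral and stimulator controls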
Each line names hits and unclear results; the compound was inactive in the other large screens.

CC(C)(C)c1ccc(OCC(=O)N/N=C/c2cc(Br)ccc2OC(=O)c2ccco2)cc1	NR3A LBD binder 23
O=[N+]([O-])c1ccc(N=Nc2c(O)[nH]c3ccc(F)cc23)cc1	NR3A LBD binder 18.9 (no result: CHOP inh)
OC[C@@H]1[C@@H](c2ccc(Cl)cc2)C(c2cccc(Cl)c2)=NN1c1ccccc1	NR3A LBD binder 31 (no result: CHOP inh)
O=C(COC(=O)Cc1c(F)cccc1Cl)Nc1nnc(-c2ccccc2)o1	none (no result: CHOP inh)
O=C(OCc1nc2ccsc2c(=O)[nH]1)c1ccco1	none (no result: CHOP inh)
Cn1c(=O)c2c(nc(C(O)c3ccccc3)n2C)n(C)c1=O (stereo not given)	none (no result: UPR XBP1 act, CHOP UPR activ, CHOP inh)
O=C(O)c1cccc(Nc2nc3ccccc3nc2NS(=O)(=O)c2ccc(F)cc2)c1	none (no result: CHOP inh)
COc1ccc2cc(C(=O)Nc3ccc(Cl)cc3)sc(=O)c2c1OC	NR3A LBD binder 22.2
Cc1ccc(C(=O)CNc2cccc(Cl)c2)cc1	none
CC1C/C(=N/NC(=O)c2ccc(CSc3nc4ccccc4[nH]3)cc2)CC(C)(C)C1 (stereo not given)	CHOP inh 75
Cc1ccc(Cl)c(OCC(=O)Nc2cc(S(=O)(=O)N3CCOCC3)ccc2N2CCCC2)c1	none (no result: CHOP inh)
COc1ccc(CC2(CO)COc3ccccc3C2=O)cc1 (stereo not given)	none (no result: CHOP inh)
CCc1nnc(NC(=O)CCC(=O)N2CCC(Cc3ccccc3)CC2)s1	none (no result: CHOP inh)
C/C(=N/NC(=O)c1cc(-c2cccc([N+](=O)[O-])c2)n[nH]1)c1cccc(O)c1	NR3A LBD binder 10
O=C(CC1S/C(=N/N=C/C=C/c2ccccc2)NC1=O)Nc1ccc(Cl)c(Cl)c1 (stereo not given)	NR3A LBD binder 37
CCN=c1scc(-c2ccco2)n1/N=C/c1ccc(O)cc1	CHOP inh 76
NC(=S)Nc1ccc(Oc2ccc(NC(N)=S)cc2)cc1	NR3A LBD binder 14
Cc1ccnc(NC(=O)Nc2cccc(F)c2)n1	none
CCc1nc(Nc2ccccc2)c2oc3ccccc3c2n1	CHOP inh 72
Cc1cccc(N(CC(=O)NCC2CCCO2)C(=O)CNS(=O)(=O)c2ccc(Cl)cc2)c1 (stereo not given)	none (no result: CHOP inh)
COc1ccc(-c2[nH]ncc2-c2cscn2)c(O)c1	none
Cc1cc(/C=N/Nc2ncnc(N)c2[N+](=O)[O-])c(C)n1-c1ccccc1	CHOP inh 83
O=C1c2ccccc2C(=O)N1SC1CCCCC1	CHOP inh 71.6
O=C(C1CCC(CNS(=O)(=O)c2cccc3nsnc23)CC1)N1CC=C(c2ccccc2)CC1 (stereo not given)	CHOP inh 72
COc1ccc(S(=O)(=O)N2CCSC2c2ccc(N)cc2)cc1 (stereo not given)	NR3A LBD binder 10.5
CCN(CC)c1ccc2cc(-c3nnc(-c4ccccc4)o3)c(=O)oc2c1	NR3A LBD binder 32
c1ccc(Nc2nn[nH]n2)cc1	CHOP inh 82.1
CCc1nc(-c2ccc(-c3ccc(OC)cc3)nc2OC)no1	CHOP inh 77
Cc1cc2ccccc2n2c(SCC(=O)NCC3CCCO3)nnc12 (stereo not given)	none (no result: aDG glyco up, MPTP inh)
COC(=O)[C@@]12C[C@@H](CC(=O)NCCC(C)C)C(=O)N(CCc3ccc(OC)c(OC)c3)C1=CCC(C)(C)C2	none (no result: UPR XBP1 act, CHOP UPR activ, CHOP inh, NR3A LBD binder)
CN(c1cccc(NC(=O)CN(c2ccc(C34CC5CC(CC(C5)C3)C4)cc2)S(C)(=O)=O)c1)S(C)(=O)=O	NR3A LBD binder 30.1
Cc1ccc(-c2csc3ncnc(SCC(=O)Nc4nnc(C)s4)c23)cc1	CHOP inh 74
Cn1c(NCCc2ccncc2)nc2cc(-c3ccsc3)sc2c1=O	none (no result: UPR XBP1 act, CHOP UPR activ, CHOP inh, NR3A LBD binder)
CC(Sc1nc(-c2ccco2)nc2c1c(=O)n(C)c(=O)n2C)C(=O)O (stereo not given)	none
CN(C)CCCNS(=O)(=O)c1ccc(N2CCC(c3ccc(Cl)cc3)=N2)cc1	UPR XBP1 act 75 (no result: CHOP inh, NR3A LBD binder, aDG glyco up, MPTP inh)
COc1ccc2cc(C(=O)N3CCCCCC3)sc(=O)c2c1OC	none
COc1ccc(C(=O)/C=C/Nc2cc(C)on2)c(OC)c1	NR3A LBD binder 30.9
CC(Sc1ccccc1)C(=O)N/N=C/c1ccccc1 (stereo not given)	none (no result: CHOP inh)
COc1ccccc1OCC(=O)NCC1CCCN(Cc2cnn(C(C)C)c2)C1 (stereo not given)	none (no result: CHOP inh)

Screens from PubChem BioAssay.
